Experiments:
[1] = target: T1, 5-hydroxytryptamine receptor 2A (Rattus norvegicus, UniProt P14842); experiment: Evaluated for the binding constant at [125I]-DOI-labeled rat 5-hydroxytryptamine 2A receptor
Summary of the method: (§1)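 Competition binding with membranes from harvested cells. Rat 5-HT2A or 5-HT2C receptors were expressed in NIH3T3 cells and labelled with 0.20 nM [125I]DOI. […] Buffer was 50 mM Tris, 0.5 mM EDTA, 10 mM MgCl2, pH 7.4. Incubation ran 60 min at 25 °C, then filtration and counting. Ten concentrations were run in duplicate, n = 3-5. Ki was obtained by Cheng–Prusoff.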

[2] = target: 5-hydroxytryptamine receptor 2A (Rattus norvegicus) (UniProt P14842); experiment: Intrinsic activity was determined at 5-hydroxytryptamine 2A receptor which is percentage response given compared with the response produced by 10 uM serotonin.
5-hydroxytryptamine receptor 2A (Rattus norvegicus), sequence (P14842 whole entry): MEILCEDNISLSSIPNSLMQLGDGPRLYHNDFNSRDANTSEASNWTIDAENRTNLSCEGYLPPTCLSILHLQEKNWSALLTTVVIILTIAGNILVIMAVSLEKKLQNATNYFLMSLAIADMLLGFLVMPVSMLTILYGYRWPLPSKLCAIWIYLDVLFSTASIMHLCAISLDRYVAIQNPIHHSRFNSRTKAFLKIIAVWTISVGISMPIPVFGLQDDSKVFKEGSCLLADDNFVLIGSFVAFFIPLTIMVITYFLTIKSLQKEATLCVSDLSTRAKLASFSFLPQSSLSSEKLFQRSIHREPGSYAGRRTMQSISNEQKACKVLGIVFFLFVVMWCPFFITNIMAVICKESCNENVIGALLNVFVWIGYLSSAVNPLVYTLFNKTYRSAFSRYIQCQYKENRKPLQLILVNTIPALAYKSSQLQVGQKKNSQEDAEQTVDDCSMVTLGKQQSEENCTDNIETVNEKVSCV
Summary of the method: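 Cells were pretreated 15 min with 10 µM pargyline and 10 mM LiCl, then exposed to agonist for 30 min at 37 °C. Inositol phosphates were separated on Dowex-1 and counted. EC50 was taken for PI turnover. Intrinsic activity is the response relative to 10 µM serotonin. Repeated 3-4 times.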

[3] = target: T2, 5-hydroxytryptamine receptor 1A (Homo sapiens, UniProt P08908); experiment: Evaluated for the binding constant at [3H]8-OH-DPAT-labeled human 5-hydroxytryptamine 1A receptor
T2 sequence (P08908 whole entry): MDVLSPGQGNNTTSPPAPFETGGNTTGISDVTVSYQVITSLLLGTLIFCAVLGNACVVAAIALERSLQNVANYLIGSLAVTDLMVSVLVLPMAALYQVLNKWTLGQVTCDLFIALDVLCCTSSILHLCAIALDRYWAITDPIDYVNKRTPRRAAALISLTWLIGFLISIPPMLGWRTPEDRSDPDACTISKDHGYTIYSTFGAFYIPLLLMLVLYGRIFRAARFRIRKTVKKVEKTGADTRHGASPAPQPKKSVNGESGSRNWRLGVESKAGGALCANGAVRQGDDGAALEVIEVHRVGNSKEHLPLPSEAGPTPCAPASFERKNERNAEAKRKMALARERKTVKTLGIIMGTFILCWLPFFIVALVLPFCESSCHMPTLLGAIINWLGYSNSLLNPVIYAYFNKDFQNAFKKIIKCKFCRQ

Rattus norvegicus [4] = organism: Rattus norvegicus; experiment: Evaluated in the two-lever drug discrimination assay in LSD trained rats to assess hallucinogenic-like activity (95% confidence intervals); assay type: functional
Summary of the method: (§2)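 Rats trained (FR50, 15-min sessions) to discriminate ip training drug from saline: LSD 0.08 mg/kg (186 nmol/kg), DOI 0.4 mg/kg (1.12 µmol/kg) or LY293284 0.025 mg/kg (75 nmol/kg), in 0.9% saline. Test drugs given ip 30 min (or 15 min) before extinction sessions. At least three doses, at least eight rats per dose. Scored quantally as %SDL. ED50 and 95% CI by Litchfield–Wilcoxon.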

[5] = target: T3, 5-hydroxytryptamine receptor 2C (Rattus norvegicus, UniProt P08909); experiment: Evaluated for the binding constant at [125I]-DOI-labeled rat 5-hydroxytryptamine 2C receptor; summary of the method: as §1
T3 sequence (P08909 whole entry): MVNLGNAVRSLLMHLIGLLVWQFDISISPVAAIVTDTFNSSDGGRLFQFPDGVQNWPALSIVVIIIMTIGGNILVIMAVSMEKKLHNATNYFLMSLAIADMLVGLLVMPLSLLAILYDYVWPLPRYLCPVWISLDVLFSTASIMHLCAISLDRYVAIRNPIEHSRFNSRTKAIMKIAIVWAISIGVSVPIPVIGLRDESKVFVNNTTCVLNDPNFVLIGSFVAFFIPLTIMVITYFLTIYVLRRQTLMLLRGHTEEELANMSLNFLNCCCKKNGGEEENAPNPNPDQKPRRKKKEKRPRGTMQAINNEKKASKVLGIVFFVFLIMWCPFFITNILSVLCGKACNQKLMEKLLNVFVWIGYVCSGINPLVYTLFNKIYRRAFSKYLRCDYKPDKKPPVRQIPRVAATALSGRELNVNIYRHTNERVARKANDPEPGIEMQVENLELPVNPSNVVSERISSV

[6] = target: T1, 5-hydroxytryptamine receptor 2A; experiment: Evaluated for the effective concentration at [125I]-DOI-labeled rat 5-hydroxytryptamine 2A receptor
[7] = target: T2, 5-hydroxytryptamine receptor 1A; experiment: EC50 for inhibition of 50 uM forskolin-stimulated cAMP accumulation against 5-hydroxytryptamine 1A receptor; assay type: functional
Rattus norvegicus [8] = experiment: Maximum percentage of DOI-trained rats responding on the training drug lever at 4 umol/kg; assay type: functional; summary of the method: as §2
[9] = target: T4, 5-hydroxytryptamine receptor 1A (Rattus norvegicus) (UniProt P19327); experiment: Evaluated for the 5-hydroxytryptamine 1A receptor agonist activity in LY-293284 trained rats; assay type: functional; summary of the method: as §2
T4 sequence (whole entry): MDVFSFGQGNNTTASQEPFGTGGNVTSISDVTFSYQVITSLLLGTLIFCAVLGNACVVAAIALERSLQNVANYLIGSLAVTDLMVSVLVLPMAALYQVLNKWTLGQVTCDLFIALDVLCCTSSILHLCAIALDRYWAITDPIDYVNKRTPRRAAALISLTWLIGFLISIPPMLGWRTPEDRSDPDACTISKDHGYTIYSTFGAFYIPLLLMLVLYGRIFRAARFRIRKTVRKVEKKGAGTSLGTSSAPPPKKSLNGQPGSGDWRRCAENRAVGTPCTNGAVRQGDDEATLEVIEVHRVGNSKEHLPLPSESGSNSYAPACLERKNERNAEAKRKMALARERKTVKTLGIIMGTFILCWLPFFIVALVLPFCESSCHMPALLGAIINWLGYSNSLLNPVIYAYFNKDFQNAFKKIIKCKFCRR

Rattus norvegicus [10] = experiment: Maximum percentage of LSD-trained rats responding on the training drug lever at 2 umol/kg; assay type: functional; summary of the method: as §2
Rattus norvegicus [11] = experiment: Maximum percentage of DOI-trained rats responding on the training drug lever at 1 umol/kg; assay type: functional; summary of the method: as §2
Rattus norvegicus [12] = experiment: Maximum percentage of DOI-trained rats responding on the training drug lever at 8 umol/kg; assay type: functional; summary of the method: as §2
Rattus norvegicus [13] = experiment: Maximum percentage of LSD-trained rats responding on the training drug lever at 8 umol/kg; assay type: functional; summary of the method: as §2
Rattus norvegicus [14] = organism: Rattus norvegicus; experiment: Evaluated in the two-lever drug discrimination assay in DOI trained rats to assess hallucinogenic-like activity (95% confidence intervals); assay type: functional; summary of the method: as §2
[15] = target: T2, 5-hydroxytryptamine receptor 1A; experiment: Evaluated for the binding constant at [3H]8-OH-DPAT-labeled human 5-hydroxytryptamine 1A receptor receptor

T1 sequence (P14842 whole entry): as the sequence (P14842 whole entry) above

Compound | Ki [1] | Intrinsic activity [2] | Ki [3] | ED50 (Rattus norvegicus [4]) | Ki [5] | EC50 [6] | EC50 [7] | other results
CCN(CC)CCc1c[nH]c2ccccc12 | 133 nM | 82% | 47 nM | 2.53 µmol/kg | 104 nM | 5370 nM | 680 nM | –
COc1cc2c(CCN(C)C)c[nH]c2cc1F | 33 nM | 110% | 84.5 nM | 4.72 µmol/kg | 19 nM | 7900 nM | – | ED50 (Rattus norvegicus [8]): 50 µmol/kg
COc1ccc2[nH]cc(CCN(C)C)c2c1F | 122 nM | 88% | – | – | 55 nM | 18100 nM | 0.93 nM | ED50 [9]: 0.17 µmol/kg; ED50 (Rattus norvegicus [10]): 22 µmol/kg; ED50 (Rattus norvegicus [11]): 66 µmol/kg
CCN(CC)CCc1c[nH]c2cc(F)ccc12 | 145 nM | 63% | 256 nM | – | 210 nM | 33900 nM | 3700 nM | ED50 (Rattus norvegicus [12]): 33 µmol/kg; ED50 (Rattus norvegicus [13]): 40 µmol/kg
COc1cc(CC(C)N)c(OC)cc1I (centres undefined) | – | – | – | 0.27 µmol/kg | – | – | – | ED50 (Rattus norvegicus [14]): 0.3 µmol/kg
CCN(CC)CCc1c[nH]c2ccc(OC)cc12 | 42 nM | 99% | 1.7 nM | 1.49 µmol/kg | 16 nM | 2390 nM | 22 nM | –
CCCN(CCC)C1CCc2cccc(O)c2C1 (centres undefined) | – | – | – | – | – | – | – | ED50 [9]: 0.099 µmol/kg
CCCN(CCC)C1Cc2c[nH]c3ccc(C(C)=O)c(c23)C1 (centres undefined) [LY-293284] | – | – | – | – | – | – | 0.13 nM | ED50 [9]: 0.031 µmol/kg
CN(C)CCc1c[nH]c2cc(F)cc(O)c12 | – | 85% | 114 nM | – | 7.4 nM | 2600 nM | – | –
CN(C)CCc1c[nH]c2c(F)ccc(O)c12 | 13 nM | 76% | – | – | 5.4 nM | 4920 nM | – | Ki [15]: 120 nM; ED50 (Rattus norvegicus [13]): 63 µmol/kg
CCN(CC)C(=O)[C@@H]1C=C2c3cccc4[nH]cc(c34)C[C@H]2N(C)C1 [LYSERGIDE] | – | – | – | 0.037 µmol/kg | – | – | – | ED50 (Rattus norvegicus [14]): 0.014 µmol/kg
